GSK3A inh: blocks human GSK-3 alpha kinase. P49840. ADP-Glo luminescence, 60 min. inhibition, % at 10 µM. 320,000 tested, 0.1% active;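 active = more than half of replicates show inhibition above 20%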;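 note: GST-tagged GSK-3 alpha with peptide substrate and 25 µM ATP; 0% = DMSO neutral wells and 100% = GW8510 positive control wells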
Target sequence (P49840 whole entry, looked up): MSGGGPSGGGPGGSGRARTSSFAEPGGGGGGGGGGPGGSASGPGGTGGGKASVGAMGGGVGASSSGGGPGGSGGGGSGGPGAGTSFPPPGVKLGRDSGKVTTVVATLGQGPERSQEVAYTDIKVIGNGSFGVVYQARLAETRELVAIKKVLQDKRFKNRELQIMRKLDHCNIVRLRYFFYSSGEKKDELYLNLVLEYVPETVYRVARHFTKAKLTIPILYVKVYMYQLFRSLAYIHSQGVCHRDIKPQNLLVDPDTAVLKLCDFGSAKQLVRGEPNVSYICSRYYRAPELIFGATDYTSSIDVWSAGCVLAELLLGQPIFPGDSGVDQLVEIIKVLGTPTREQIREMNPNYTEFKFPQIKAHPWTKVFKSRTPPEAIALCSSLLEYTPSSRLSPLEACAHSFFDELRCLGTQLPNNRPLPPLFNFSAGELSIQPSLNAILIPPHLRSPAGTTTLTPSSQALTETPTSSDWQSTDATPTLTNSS
SR-BI DiI inh: mouse SR-BI HDL lipid transfer inhibition; Q61009; ldlA[mSR-BI] CHO cells, DiI-HDL uptake fluorescence, 3 h; inhibition, % at 12.5 µM; 320,000 tested, 0.96% active; AID 488896;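 active = mean replicate inhibition of at least 70% and a set share of replicates each scoring 70 or more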;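 note: 0% = median of neutral control wells and 100% = median of positive control wells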
SR-BI DiI-HDL act: activators of SR-BI mediated HDL lipid uptake; CHO ldlA[mSR-BI] cells, DiI-HDL uptake fluorescence, 3 h; 100 = double the neutral-control signal; activation, % at 12.5 µM; 320,000 tested, 0.096% active; AID 504775;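 active = mean replicate activation of at least 60% and every replicate at or above 60%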;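 note: 0% = median plate neutral-control signal and 100% = twice that signal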
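Material: SR-BI-overexpressing, LDLR-lacking CHO cells | Dosing: Single compound concentration, delivered by pin transfer | Probe or stimulus: Labelled HDL, 10 µg/mL | Signal: Bottom-read cell fluorescence after medium removal, ex 550/em 595 nm | Schedule: 3 h, 37 °C | Evaluation: HDL uptake via cellular fluorescence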
CDK5 p35 inh: CDK5/p35 (human) kinase inhibition | Q00535+Q15078 | inhibition, % at 10 µM | Recombinant CDK5/p35, ADP-Glo luminescence, 60 min | 330,000 tested, 0.01% active;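 active = highest replicate inhibition of at least 50% and at least 75% of replicates reaching 50%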;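 note: plate controls were DMSO neutral control for no effect and GW8510 at 10 µM for full effect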
GSK3beta inhib: blocks human GSK3beta kinase activity | activity score (negative = inhibition), % at 10 µM | 300,000 tested, 0.038% active | GST-GSK3beta kinase, ADP-Glo luminescence, 60 min; stronger effect = lower value;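 active = more than half of replicate wells score below -50%, meaning over 50% inhibition versus plate controls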;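 note: 0% = median DMSO wells and -100% = median GW8510 positive control wells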
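Test system: GST-tagged human GSK3beta kinase, cell-free; evaluation: activity score scaled between in-plate DMSO and GW8510 controls; measured by: ADP-Glo luminescence; incubation: 60 min reaction, RT; benchmarks: DMSO and 20 µM GW8510; reagent: peptide substrate plus 25 µM ATP (final); medium: Tris/MgCl2 kinase buffer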
* marks the source's active call; other numbers are inactive results; ? = inconclusive; · = not tested or not shown. In the library only some 1.1% were active in any assay of this set; here they are far more common.

SMILES	GSK3A inh	SR-BI DiI inh	SR-BI DiI-HDL act	CDK5 p35 inh	GSK3beta inhib
COc1cccc(CN(C)CC(=O)Nc2cc3oc4ccccc4c3cc2OC)c1	0	78*	-78	-1	-2
COc1ccc(/C=N/Nc2ccc([N+](=O)[O-])cc2)cc1Cn1cc([N+](=O)[O-])cn1	-1	95*	-95	-1	1
CC(C)(C)OC(=O)NCCCCCNC(=O)c1ncn(Cc2ccccc2)c1C(=O)NCCCCCNC(=O)OC(C)(C)C	1	30	-30	0	·
COCC(=O)Nc1nc2n(n1)C(c1ccc(Cl)cc1)CC(c1ccc(OC)cc1)N2 (configuration not stated)	0	74*	-74	0	1
CCC1CCCCN1C(=O)CCc1nnc(C2CCCCC2)o1 (configuration not stated)	-4	-1	1	0	1
O=C(c1ccc(S(=O)(=O)N2CCCC2)cc1)N1CCCc2ccccc21	-1	77*	-77	-1	-2
O=C(OCc1cc(=O)oc2cc(O)ccc12)c1cc(S(=O)(=O)N2CCOCC2)ccc1F	0	40	-40	-2	7
CC(=O)c1cccc(NC(=O)c2ccc(OCc3c(C)noc3C)cc2)c1	17	63	-63	-14	·
COc1cc(C(=O)Nc2cc(OC)c(OC)c(OC)c2)ccc1OCc1c(C)noc1C	-3	87*	-87	0	·
COc1ccc(OC)c(C(=O)COC(=O)c2[nH]c(C)c(C(C)=O)c2C)c1	·	?	-73	0	·
O=C1Nc2ccc(Br)cc2C12NNc1ccccc1O2 (configuration not stated)	3	90*	-90	2	-2
CN(Cc1ccco1)S(=O)(=O)c1ccc(CN2C(=O)c3cccnc3C2=O)s1	·	-20	20	-3	-1
Cc1ccnc(NC(=O)CCC(=O)N(CC(=O)NCc2ccccc2)Cc2cccs2)c1	51*	-21	21	0	-23
Cc1ccc(Cl)cc1Nc1nc(-c2sc(NC(=O)c3ccco3)nc2C)cs1	0	?	-73	-5	1
N#C/C(=C/C1=C(N2CCOCC2)C(=C/c2ccc(Cl)cc2Cl)/CC1)C(=O)Nc1ccccc1F	·	74*	-74	-1	·
O=C(N/N=C/c1ccccc1O)C(=O)Nc1ccccn1	-1	88*	-88	-1	0
CN(C(=O)COC(=O)c1ccccc1Nc1ccccc1)C1CCS(=O)(=O)C1 (configuration not stated)	·	46	-46	0	0
Cc1nc(C)n(CC(C)C(=O)N2CCN(S(=O)(=O)c3ccccc3)CC2)n1 (configuration not stated)	8	·	·	0	0
Cc1ccccc1NC(=O)c1sc2nc3c(c(-c4ccco4)c2c1N)CCCC3	0	79*	-79	-6	0
O=C(CCNC(=O)c1ccc([N+](=O)[O-])cc1)NCCc1ccccc1	-1	-21	21	-1	·
CCOC(=O)c1sc(NC(=O)CSc2nc3c(cc2C#N)CCCCCC3)c(C#N)c1C	1	75*	-75	1	-2
COc1ccccc1NC(=O)c1ccc(Br)o1	-2	1	-1	1	1
Cc1ccc2c(c1)cc1c(=O)n(CC(=O)NCCCc3ccccc3)nc(C)n12	1	14	-14	-1	-2
Cc1cc2nc(-c3ccc[nH]c3=O)[nH]c2cc1C	61*	1	-1	20	-33
CC1CCCC(C)N1C(=O)COc1ccc(C(=O)Nc2ccccc2N2CCOCC2)cc1 (configuration not stated)	1	82*	-82	-1	-3
SMILES	GSK3A inh	SR-BI DiI inh	SR-BI DiI-HDL act	CDK5 p35 inh	GSK3beta inhib
Cc1ccc(-c2c(C(=O)N/N=C/c3ccc4c(c3)OCO4)nnn2-c2nonc2N)cc1	0	76*	-76	·	-3
COc1cc(C(=O)Nc2ccc3c(c2)OCO3)ccc1OCc1c(C)noc1C	-2	63	-63	0	-1
COc1ccccc1/C=N/NC(=O)c1cccc(NC(=O)c2ccccc2Cl)c1	1	77*	-77	5	1
O=C(Nc1ccccc1)OC1CCC2CC1CCC2OC(=O)Nc1ccccc1 (configuration not stated)	-3	46	-46	0	-3
CC(=O)Nc1ccc(C(=O)OCC(=O)N(c2ccccc2)C2CCCCC2)cc1	0	5	-5	2	·
Cc1ccc(C2C3=C(CC(C)(C)CC3=O)Nc3n[nH]c(C)c32)cc1 (configuration not stated)	77*	3	-3	1	-60*
N#CCC(=O)Nc1sc2c(c1C(N)=O)CCCC2	50*	-3	3	-7	0
